From ChEMBL document CHEMBL5360562 (Eur J Med Chem, 2023)
Values after ≈ are worked out from the molar mass of the structure shown. One block for each compound: values may come before it.

Legend:
[1] = system: Acinetobacter baumannii; experiment: Antibacterial activity against Acinetobacter baumannii AB5075 assessed as reduction in bacterial growth incubated for 16 hrs by broth microdilution method; format: functional
[2] = system: Acinetobacter baumannii; experiment: Potentiation of Clarithromycin antibacterial activity against Acinetobacter baumannii AB5075 assessed as clarithromycin MIC at 30 uM incubated for 16 hrs by broth microdilution method; format: functional
[3] = system: Acinetobacter baumannii; experiment: Potentiation of Clarithromycin antibacterial activity against Acinetobacter baumannii AB5075 assessed as fold reduction in clarithromycin MIC at 30 uM incubated for 16 hrs by broth microdilution method; format: functional
In short: (§1)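 Checkerboard-style potentiation by broth microdilution. 6 h day cultures in CAMHB diluted to 5×10^5 CFU/mL. Adjuvant added from 10 mM DMSO stock at fixed concentration throughout. […] Controls: antibiotic alone, adjuvant alone, media only. Incubated stationary at 37 °C for 16 h. MIC is lowest concentration with no visible growth; fold reduction taken against the antibiotic-alone lane.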

[4] = system: Acinetobacter baumannii; experiment: Potentiation of Clarithromycin antibacterial activity against Acinetobacter baumannii AB5075 assessed as clarithromycin MIC at 10 uM incubated for 16 hrs by broth microdilution method; format: functional
[5] = system: Acinetobacter baumannii; experiment: Potentiation of Azithromycin antibacterial activity against Acinetobacter baumannii AB5075 assessed as azithromycin MIC at 30 uM incubated for 16 hrs by broth microdilution method; format: functional
[6] = system: Acinetobacter baumannii; experiment: Potentiation of Azithromycin antibacterial activity against Acinetobacter baumannii AB5075 assessed as azithromycin MIC at 20 uM incubated for 16 hrs by broth microdilution method; format: functional
[7] = system: Acinetobacter baumannii; experiment: Potentiation of Azithromycin antibacterial activity against Acinetobacter baumannii AB5075 assessed as azithromycin MIC at 10 uM incubated for 16 hrs by broth microdilution method; format: functional
[8] = system: Acinetobacter baumannii; experiment: Potentiation of erythromycin antibacterial activity against Acinetobacter baumannii AB5075 assessed as erythromycin MIC at 30 uM incubated for 16 hrs by broth microdilution method; format: functional
[9] = system: Acinetobacter baumannii; experiment: Potentiation of erythromycin antibacterial activity against Acinetobacter baumannii AB5075 assessed as erythromycin MIC at 20 uM incubated for 16 hrs by broth microdilution method; format: functional
[10] = system: Acinetobacter baumannii; experiment: Potentiation of erythromycin antibacterial activity against Acinetobacter baumannii AB5075 assessed as erythromycin MIC at 10 uM incubated for 16 hrs by broth microdilution method; format: functional
[11] = system: Acinetobacter baumannii; experiment: Potentiation of rifampicin antibacterial activity against Acinetobacter baumannii AB5075 assessed as rifampicin MIC at 30 uM incubated for 16 hrs by broth microdilution method; format: functional
[12] = system: Acinetobacter baumannii; experiment: Potentiation of rifampicin antibacterial activity against Acinetobacter baumannii AB5075 assessed as rifampicin MIC at 20 uM incubated for 16 hrs by broth microdilution method; format: functional
[13] = system: Acinetobacter baumannii; experiment: Potentiation of rifampicin antibacterial activity against Acinetobacter baumannii AB5075 assessed as rifampicin MIC at 10 uM incubated for 16 hrs by broth microdilution method; format: functional
[14] = system: Acinetobacter baumannii; experiment: Potentiation of Clarithromycin antibacterial activity against Acinetobacter baumannii AB5075 assessed as clarithromycin MIC at 7.5 uM incubated for 16 hrs by broth microdilution method; format: functional
[15] = system: Acinetobacter baumannii; experiment: Potentiation of Clarithromycin antibacterial activity against Acinetobacter baumannii AB5075 assessed as clarithromycin MIC at 5 uM incubated for 16 hrs by broth microdilution method; format: functional
[16] = system: Acinetobacter baumannii; experiment: Potentiation of Clarithromycin antibacterial activity against Acinetobacter baumannii AB5075 assessed as fold reduction in clarithromycin MIC at 7.5 uM incubated for 16 hrs by broth microdilution method; format: functional; in short: as §1
[17] = system: Acinetobacter baumannii; experiment: Potentiation of Clarithromycin antibacterial activity against Acinetobacter baumannii AB5075 assessed as fold reduction in clarithromycin MIC at 5 uM incubated for 16 hrs by broth microdilution method; format: functional; in short: as §1
[18] = Antiproliferative against human HepG2 cells assessed as reduction in cell viability incubated for 24 hrs by XTT assay; format: toxicity, cell-based
[19] = Therapeutic index, ratio of IC50 for antiproliferative against human HepG2 cells assessed as reduction in cell viability to MIC for potentiation of Clarithromycin antibacterial activity against Acinetobacter baumannii […] assessed as clarithromycin MIC; format: toxicity, cell-based; conditions: read-out: TI
[20] = Stability of compound in human plasma assessed as parent compound remaining measured at 4 hrs; format: ADME, cell-free
In short: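 Compound at 20 μM final in human plasma (from 10 mM DMSO stock), 37 °C; aliquots at 0, 30, 60, 120, 240 min quenched in internal standard in 1:1 ACN/MeOH, centrifuged, supernatant analysed by UPLC-MRM. Peak-area ratio to internal standard expressed as % parent remaining relative to 0 min; half-life calculated.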

[21] = Metabolic stability in human liver microsomes assessed as parent compound remaining in presence of NADPH measured at 1 hr by UV-UPLC analysis; format: ADME, Microsome
[22] = system: Acinetobacter baumannii; experiment: Potentiation of Clarithromycin antibacterial activity against Acinetobacter baumannii AB5075 assessed as reduction in clarithromycin MIC at 20 uM incubated for 16 hrs by broth microdilution method; format: functional
[23] = system: Acinetobacter baumannii; experiment: Potentiation of Clarithromycin antibacterial activity against Acinetobacter baumannii AB5075 assessed as fold reduction in clarithromycin MIC at 10 uM incubated for 16 hrs by broth microdilution method; format: functional; in short: as §1

Structure (SMILES): Cl.Cl.Nc1nc(-c2ccc(F)c(NC(=O)Nc3ccc(-c4c[nH]c(N)n4)c(F)c3)c2)c[nH]1
MIC [1]: > 200 µM
MIC [2]: 8 µg/mL
fold change (FC) [3]: 4

Structure (SMILES): Nc1nc(-c2ccc(NC(=O)Nc3cccc(-c4c[nH]c(N)n4)c3)cc2)c[nH]1
MIC [1]: > 200 µM
MIC [2]: 0.125 µg/mL
fold change (FC) [3]: 256
MIC [4]: 16 µg/mL
MIC [5]: 1 µg/mL
MIC [6]: 4 µg/mL
MIC [7]: 16 µg/mL
MIC [8]: 1 µg/mL
MIC [9]: 2 µg/mL
MIC [10]: 16 µg/mL
MIC [11]: 0.031 µg/mL
MIC [12]: 0.25 µg/mL
MIC [13]: 2 µg/mL

MIC [1]: > 200 µM
MIC [2]: 0.5 µg/mL
MIC [14]: 1 µg/mL
MIC [15]: 8 µg/mL
Stability [20]: > 95%
Stability [21]: 57%
Structure (SMILES): Nc1nc(-c2ccc(NC(=O)c3ccc(Cl)c(Cl)c3)cc2F)c[nH]1
fold change (FC) [3]: 64
fold change (FC) [16]: 32
fold change (FC) [17]: 4
IC50 at 24 h [18]: 6.8 µg/mL (≈ 18.6 µM)
selectivity ratio [19]: 2.3

Structure (SMILES): Cl.Cl.Nc1nc(-c2ccc(F)c(NC(=O)Nc3cc(-c4c[nH]c(N)n4)ccc3F)c2)c[nH]1
MIC [1]: > 200 µM
MIC [2]: 32 µg/mL
fold change (FC) [3]: 1

Structure (SMILES): Cl.Cl.Nc1nc(-c2ccc(NC(=O)Nc3ccc(-c4c[nH]c(N)n4)c(Cl)c3)cc2Cl)c[nH]1
MIC [1]: > 200 µM
MIC [2]: 32 µg/mL
fold change (FC) [3]: 1

Structure (SMILES): COc1cc(-c2c[nH]c(N)n2)ccc1NC(=O)Nc1ccc(-c2c[nH]c(N)n2)cc1OC.Cl.Cl
MIC [1]: 200 µM
MIC [2]: 8 µg/mL
fold change (FC) [3]: 4

Structure (SMILES): Cl.Cl.Nc1nc(-c2ccc(NC(=O)Nc3ccc(-c4c[nH]c(N)n4)cc3F)c(F)c2)c[nH]1
MIC [1]: > 200 µM
MIC [2]: 4 µg/mL
fold change (FC) [3]: 8

Structure (SMILES): Cl.Cl.Nc1nc(-c2cccc(NC(=O)Nc3cccc(-c4c[nH]c(N)n4)c3F)c2F)c[nH]1
MIC [1]: > 200 µM
MIC [2]: 0.25 µg/mL
MIC [14]: 2 µg/mL
fold change (FC) [3]: 128
fold change (FC) [16]: 16
fold change (FC) [22]: 64
MIC ([22]; Acinetobacter baumannii, AB5075): 0.5 µg/mL
MIC [4]: 1 µg/mL
fold change (FC) [23]: 32

Structure (SMILES): Cl.Cl.Nc1nc(-c2ccc(NC(=O)Nc3ccc(-c4c[nH]c(N)n4)c(C(F)(F)F)c3)cc2C(F)(F)F)c[nH]1
MIC [1]: > 200 µM
MIC [2]: 2 µg/mL
fold change (FC) [3]: 16
